In brackets after ≈: the same amount, converted by molar mass. Bridge positions count the residues as written; N and C are the ends. Square brackets hold non-standard residues; d marks the D form. Peptide text beside a SMILES is read from it. * marks the point of attachment. Heptanoyl(6-Me) = CC(C)CCCCC(=O)*; Octanoyl(7-Me) = CC(C)CCCCCC(=O)*; Nonanoyl = CCCCCCCCC(=O)*; X1 = CC[C@H](C)CCCCC(=O)*; Heptanoyl = CCCCCCC(=O)*; Octanoyl = CCCCCCCC(=O)*; Dab = NCC[C@H](N)C(=O)O; Nva = CCC[C@H](N)C(=O)O
Columns and labels:
Acinetobacter baumannii = test: Antibacterial activity against Acinetobacter baumannii ATCC 19606 after 18 hrs by agar dilution method; type: functional; conditions: ATCC 19606 = CIP 70.34 = JCM 6841, 18 h
How it was run: (§1)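 Serial two-fold agar dilution per CLSI; bacteria cultured in Mueller-Hinton broth, inoculum about 10^4 cfu/spot; final concentrations 0.03-128 µg/mL; plates incubated 35 °C for 18 h. MIC = lowest concentration preventing visible growth; representative of at least two independent experiments, a third run when the two disagreed.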

Pseudomonas aeruginosa = test: Antibacterial activity against Pseudomonas aeruginosa ATCC 27853 after 18 hrs by agar dilution method; type: functional; conditions: ATCC 27853, 18 h; how it was run: as §1
Escherichia coli [1] = test: Antibacterial activity against Escherichia coli ATCC 25922 after 18 hrs by agar dilution method; type: functional; conditions: ATCC 25922, 18 h; how it was run: as §1
Escherichia coli [2] = test: Antibacterial activity against extended-spectrum beta-lactamase producing Escherichia coli isolate 14-11 after 18 hrs by agar dilution method; type: functional; conditions: isolate 14-11, 18 h; how it was run: as §1
Klebsiella pneumoniae [3] = test: Antibacterial activity against extended-spectrum beta-lactamase producing Klebsiella pneumoniae 700603 after 18 hrs by agar dilution method; type: functional; conditions: Klebsiella pneumoniae, 700603, 18 h; how it was run: as §1
[4] = Cytotoxicity against African green monkey Vero cells after 72 hrs by MTT assay; type: cell-based; conditions: chlorocebus sabaeus, Vero cells
How it was run: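 Vero cells seeded at 2x10^3 cells/well, incubated 24 h at 37 °C, 5% CO2, then exposed to compound 72 h; MTT added for 2 h, medium removed, formazan dissolved in DMSO, absorbance read at 570 nm. Viability relative to untreated cells (100%); CC50 as mean ± SD of three independent experiments, each in triplicate.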

Klebsiella pneumoniae [5] = test: Antibacterial activity against NDM-1 producing Klebsiella pneumoniae ATCC BAA-2146 after 18 hrs by agar dilution method; type: functional; conditions: ATCC BAA-2146, 18 h; how it was run: as §1
[6] = Acute toxicity in iv dosed ICR mouse assessed as survival measured daily for 7 days; type: organism-based; conditions: in vivo
How it was run: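 ICR mice, 18 to 22 g, 4 weeks old, 10 per group (5 male, 5 female). Four to five intravenous dose groups per compound. Survival recorded daily for 7 days. LD50 (dose per kg body weight lethal to 50%) calculated by the Bliss method. LD50 values compared by one-way ANOVA.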

Structure (SMILES) | MIC (Acinetobacter baumannii) [µg/mL] | MIC (Pseudomonas aeruginosa) [µg/mL] | MIC (Escherichia coli [1]) [µg/mL] | MIC (Escherichia coli [2]) [µg/mL] | MIC (Klebsiella pneumoniae [3]) [µg/mL] | CC50 at 72 h [4] [µg/mL] | MIC (Klebsiella pneumoniae [5]) [µg/mL] | LD50 at 168 h [6] [mg/kg]
CCC[C@@H]1NC(=O)[C@@H](CC(C)C)NC(=O)[C@H](CCN)NC(=O)[C@@H](NC(=O)[C@H](CCN)NC(=O)[C@@H](NC(=O)[C@H](CCN)NC(=O)CCCC[C@@H](C)CC)[C@@H](C)O)CCNC(=O)[C@H]([C@@H](C)O)NC(=O)[C@H](CCN)NC(=O)[C@H](CCN)NC1=O (X1-[Dab]T[Dab][Dab][Dab][dL][Nva][Dab][Dab]T; lactam 4-C) | 1 (≈ 0.865 µM) | 1 (≈ 0.865 µM) | 1 (≈ 0.865 µM) | 1 (≈ 0.865 µM) | 2 (≈ 1.73 µM) | 109 (≈ 94.3 µM) | 1 (≈ 0.865 µM) | –
CCCCCCCCC(=O)N[C@@H](CCN)C(=O)N[C@H](C(=O)N[C@@H](CCN)C(=O)N[C@H]1CCNC(=O)[C@H]([C@@H](C)O)NC(=O)[C@H](CCN)NC(=O)[C@H](CCN)NC(=O)[C@H](CC(C)C)NC(=O)[C@@H](Cc2ccccc2)NC(=O)[C@H](CCN)NC1=O)[C@@H](C)O [POLYMYXIN B5] (Nonanoyl-[Dab]T[Dab][Dab][Dab][dF]L[Dab][Dab]T; lactam 4-C) | 2 (≈ 1.66 µM) | 4 (≈ 3.32 µM) | 2 (≈ 1.66 µM) | 2 (≈ 1.66 µM) | 2 (≈ 1.66 µM) | 33 (≈ 27.4 µM) | 4 (≈ 3.32 µM) | –
CC[C@H](C)CCCCC(=O)N[C@@H](CCN)C(=O)N[C@H](C(=O)N[C@@H](CCN)C(=O)N[C@H]1CCNC(=O)[C@H]([C@@H](C)O)NC(=O)[C@H](CCN)NC(=O)[C@H](CCN)NC(=O)[C@H](C(C)C)NC(=O)[C@@H](CC(C)C)NC(=O)[C@H](CCN)NC1=O)[C@@H](C)O (X1-[Dab]T[Dab][Dab][Dab][dL]V[Dab][Dab]T; lactam 4-C) | 0.5 (≈ 0.433 µM) | 2 (≈ 1.73 µM) | 0.5 (≈ 0.433 µM) | 0.5 (≈ 0.433 µM) | 1 (≈ 0.865 µM) | 131 (≈ 113 µM) | 0.5 (≈ 0.433 µM) | –
CC[C@H](C)CCCCC(=O)N[C@@H](CCN)C(=O)N[C@H](C(=O)N[C@@H](CCN)C(=O)N[C@H]1CCNC(=O)[C@H]([C@@H](C)O)NC(=O)[C@H](CCN)NC(=O)[C@H](CCN)NC(=O)[C@H]([C@@H](C)CC)NC(=O)[C@@H](CC(C)C)NC(=O)[C@H](CCN)NC1=O)[C@@H](C)O | 1 (≈ 0.855 µM) | 2 (≈ 1.71 µM) | 1 (≈ 0.855 µM) | 0.5 (≈ 0.428 µM) | 1 (≈ 0.855 µM) | 176 (≈ 150 µM) | 1 (≈ 0.855 µM) | –
CCC[C@@H]1NC(=O)[C@@H](CC(C)C)NC(=O)[C@H](CCN)NC(=O)[C@@H](NC(=O)[C@H](CCN)NC(=O)[C@@H](NC(=O)[C@H](CCN)NC(=O)CCCCC(C)C)[C@@H](C)O)CCNC(=O)[C@H]([C@@H](C)O)NC(=O)[C@H](CCN)NC(=O)[C@H](CCN)NC1=O ({Heptanoyl(6-Me)}-[Dab]T[Dab][Dab][Dab][dL][Nva][Dab][Dab]T; lactam 4-C) | 0.5 (≈ 0.438 µM) | 1 (≈ 0.876 µM) | 0.5 (≈ 0.438 µM) | 0.25 (≈ 0.219 µM) | 0.5 (≈ 0.438 µM) | 168 (≈ 147 µM) | 0.5 (≈ 0.438 µM) | 12.4
CC(C)CCCCCC(=O)N[C@@H](CCN)C(=O)N[C@H](C(=O)N[C@@H](CCN)C(=O)N[C@H]1CCNC(=O)[C@H]([C@@H](C)O)NC(=O)[C@H](CCN)NC(=O)[C@H](CCN)NC(=O)[C@H](CC(C)C)NC(=O)[C@@H](CC(C)C)NC(=O)[C@H](CCN)NC1=O)[C@@H](C)O ({Octanoyl(7-Me)}-[Dab]T[Dab][Dab][Dab][dL]L[Dab][Dab]T; lactam 4-C) | 1 (≈ 0.855 µM) | 2 (≈ 1.71 µM) | 1 (≈ 0.855 µM) | 1 (≈ 0.855 µM) | 1 (≈ 0.855 µM) | 87 (≈ 74.4 µM) | 1 (≈ 0.855 µM) | –
CCCCCCC(=O)N[C@@H](CCN)C(=O)N[C@H](C(=O)N[C@@H](CCN)C(=O)N[C@H]1CCNC(=O)[C@H]([C@@H](C)O)NC(=O)[C@H](CCN)NC(=O)[C@H](CCN)NC(=O)[C@H](CC(C)C)NC(=O)[C@@H](CC(C)C)NC(=O)[C@H](CCN)NC1=O)[C@@H](C)O (Heptanoyl-[Dab]T[Dab][Dab][Dab][dL]L[Dab][Dab]T; lactam 4-C) | 2 (≈ 1.75 µM) | 1 (≈ 0.876 µM) | 1 (≈ 0.876 µM) | 0.5 (≈ 0.438 µM) | 0.5 (≈ 0.438 µM) | 216 (≈ 189 µM) | 0.5 (≈ 0.438 µM) | –
CCCCCCCC(=O)N[C@@H](CCN)C(=O)N[C@H](C(=O)N[C@@H](CCN)C(=O)N[C@H]1CCNC(=O)[C@H]([C@@H](C)O)NC(=O)[C@H](CCN)NC(=O)[C@H](CCN)NC(=O)[C@H](CC(C)C)NC(=O)[C@@H](Cc2ccccc2)NC(=O)[C@H](CCN)NC1=O)[C@@H](C)O (Octanoyl-[Dab]T[Dab][Dab][Dab][dF]L[Dab][Dab]T; lactam 4-C) | 0.5 (≈ 0.42 µM) | 1 (≈ 0.841 µM) | 0.5 (≈ 0.42 µM) | 1 (≈ 0.841 µM) | 1 (≈ 0.841 µM) | 86 (≈ 72.3 µM) | 1 (≈ 0.841 µM) | –
